According to ChEMBL document CHEMBL2034924, “Optimization of a Potent, Orally Active S1P1 Agonist Containing a Quinolinone Core” (ACS Med Chem Lett, 2012):
Values after ≈ are worked out from the molar mass of the structure shown.

Columns and labels:
[1] = target: T1, Sphingosine 1-phosphate receptor 1 (Homo sapiens, UniProt P21453); experiment: Agonist activity at human S1P1 receptor expressed in human U2OS cells co-expressing eGFP assessed as receptor internalization after 1 hr; type: functional, cell-based
T1 sequence (P21453 whole entry, the tested form may be a part): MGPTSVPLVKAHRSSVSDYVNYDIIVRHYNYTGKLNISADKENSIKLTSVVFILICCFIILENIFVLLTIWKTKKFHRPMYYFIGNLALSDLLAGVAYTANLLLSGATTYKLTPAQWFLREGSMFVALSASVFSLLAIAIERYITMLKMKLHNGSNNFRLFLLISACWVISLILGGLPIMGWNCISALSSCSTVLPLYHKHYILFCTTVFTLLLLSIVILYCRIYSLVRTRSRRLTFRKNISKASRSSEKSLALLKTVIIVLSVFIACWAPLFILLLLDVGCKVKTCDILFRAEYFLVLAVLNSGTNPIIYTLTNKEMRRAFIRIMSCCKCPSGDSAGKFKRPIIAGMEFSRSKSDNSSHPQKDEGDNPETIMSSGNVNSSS
Summary of the method: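 U2OS cells expressing an hS1P1-GFP fusion protein; the read-out was receptor internalization. EC50 is the molar concentration giving a half-maximal response.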

[2] = target: T1, Sphingosine 1-phosphate receptor 1; experiment: Agonist activity at human S1P1 receptor expressed in human U2OS cells co-expressing eGFP assessed as receptor internalization after 1 hr relative to 1-(4-(6-benzylbenzofuran-2-yl)-3-fluorobenzyl)azetidine-3-carboxylic acid; type: functional, cell-based
[3] = target: T2, Sphingosine 1-phosphate receptor 3 (Homo sapiens, UniProt Q99500); experiment: Agonist activity at human S1P3 receptor expressed in CHO cells coexpressing Gq/i5 G-protein assessed as Ca2+ mobilization after 60 to 90 mins by FLIPR assay; type: functional, cell-based
T2 sequence (Q99500 whole entry): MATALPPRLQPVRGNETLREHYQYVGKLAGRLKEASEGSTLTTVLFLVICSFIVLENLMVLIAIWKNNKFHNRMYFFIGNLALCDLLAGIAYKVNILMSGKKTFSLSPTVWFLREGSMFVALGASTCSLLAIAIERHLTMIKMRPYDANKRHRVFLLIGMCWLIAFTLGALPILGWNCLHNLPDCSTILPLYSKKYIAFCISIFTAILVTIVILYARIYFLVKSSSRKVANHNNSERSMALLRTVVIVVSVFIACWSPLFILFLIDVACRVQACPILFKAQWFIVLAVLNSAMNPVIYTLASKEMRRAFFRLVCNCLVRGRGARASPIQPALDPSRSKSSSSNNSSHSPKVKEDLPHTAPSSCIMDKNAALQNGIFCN
Summary of the method: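 Ca2+ mobilization in CHO-K1 cells transfected with hS1P3/Gq/i5. EC50 is the molar concentration giving a half-maximal response.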

[4] = target: T2, Sphingosine 1-phosphate receptor 3; experiment: Agonist activity at human S1P3 receptor expressed in CHO cells coexpressing Gq/i5 G-protein assessed as Ca2+ mobilization at 25 uM after 60 to 90 mins by FLIPR assay; type: functional, cell-based
[5] = target: T2, Sphingosine 1-phosphate receptor 3; experiment: Agonist activity at human S1P3 receptor expressed in CHO cells coexpressing Gq/i5 G-protein assessed as Ca2+ mobilization after 60 to 90 mins by FLIPR assay relative to 0.2 uM S1P
[6] = Solubility of the compound in simulated intestinal fluid at pH 6.8 after 2 to 3 days by HPLC analysis; type: physicochemical
[7] = Apparent permeability of the compound across pig LLC-PK1 cells; type: ADME, cell-based, Sus scrofa
Summary of the method: (§1)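 Parental porcine proximal tubule LLC-PK1 cell line. Apparent permeability was measured, and the efflux ratio was derived from it.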

[8] = Efflux ratio of permeability in pig LLC-PK1 cells; type: ADME, cell-based, Sus scrofa; summary of the method: as §1
[9] = Plasma protein binding in rat; type: ADME, cell-free; conditions: read-out: PPB (converted)
[10] = Intrinsic clearance in rat liver microsomes at 1 uM after 30 mins; type: ADME, Microsome; conditions: read-out: CLH
Rattus norvegicus = experiment: Lymphopenic activity in Lewis rat assessed as reduction in peripheral blood lymphocyte counts at 1 mg/kg, po measured 24 hrs post dosing relative to control; type: functional; parameters: scale not given: the % may be the effect or the level left
Summary of the method: (§2)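 Female Lewis rats (N = 5/group) received a single oral dose of 1 mg/kg in 20% captisol, 1% HPMC, 1% pluronic F68, pH 2.1 with MSA. Peripheral lymphocyte count is given as percent-of-control reduction versus vehicle at 24 h. Total plasma drug concentration was measured at 24 h. Statistics used ANOVA/Dunnett versus vehicle.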

Plasma = experiment: (§3) Plasma concentration in Lewis rat at 1 mg/kg, po measured 24 hrs post dosing; type: ADME, organism-based; parameters: dose 1 mg/kg, route oral; conditions: in vivo, 24 h, BLD = below limit of detection; summary of the method: as §2
[11] = as §3; type: ADME, organism-based; parameters: dose 1 mg/kg, route oral; conditions: Lewis, plasma; summary of the method: as §2

SMILES | EC50 [1] | Efficacy [2] | EC50 [3] | Activity [4] | Efficacy [5] | solubility [6] | Papp [7] | efflux ratio [8] | fraction unbound [9] | microsomal CLint at 1 µM [10] | Cp (Plasma) | concentration at 24 h [11] | Activity (Rattus norvegicus)
Cn1cc(C(=O)Nc2ccc(-c3ccccc3)c(C(F)(F)F)c2)c(=O)c2ccc(C(=O)O)cc21 | 21 nM | 98% | > 25000 nM | < 10% |  | 48 µg/mL (≈ 103 µM) | 3 ×10⁻⁶ cm/s | 6.7 | 0.02 | < 14 µL/min/mg | BLD |  | 4%
Cn1cc(C(=O)Nc2ccc(-c3ccccc3)c(C(F)(F)F)c2)c(=O)c2cnc(CCC(=O)O)cc21 | 38 nM | 88% | 1300 nM |  | 49% |  |  |  |  |  |  |  | 
Cn1cc(C(=O)Nc2ccc(-c3ccccc3)c(C(F)(F)F)c2)c(=O)c2ccc(CC(=O)O)cc21 | 180 nM | 138% | 1600 nM |  | 28% |  |  |  |  |  |  |  | 
Cn1cc(C(=O)Nc2ccc(-c3ccccc3)c(C(F)(F)F)c2)c(=O)c2ccc(NCCC(=O)O)cc21 | 150 nM | 81% | > 25000 nM | < 10% |  |  |  |  |  |  |  |  | 
Cn1cc(C(=O)Nc2ccc(-c3ccccc3)c(C(F)(F)F)c2)c(=O)c2ccc(CN3CC(C(=O)O)C3)cc21 | 25 nM | 108% | > 25000 nM | < 10% |  |  |  |  |  |  |  |  | 

Further lines, with some results ahead:

EC50 [1] | Efficacy [2] | EC50 [3] | Activity [4] | Efficacy [5] | solubility [6] | Papp [7] | efflux ratio [8] | fraction unbound [9] | microsomal CLint at 1 µM [10] | Cp (Plasma) | concentration at 24 h [11] | SMILES | Activity (Rattus norvegicus)
15 nM | 118% | > 25000 nM | < 10% |  |  |  |  |  |  |  |  | Cn1cc(C(=O)Nc2ccc(-c3ccccc3)c(C(F)(F)F)c2)c(=O)c2ccc(CCCO)cc21 | 
81 nM | 118% | 5600 nM |  | 48% |  |  |  |  |  |  |  | Cn1cc(C(=O)Nc2ccc(-c3ccccc3)c(C(F)(F)F)c2)c(=O)c2cccc(CN)c21 | 
39 nM | 104% | > 25000 nM | < 10% |  |  |  |  |  |  |  |  | Cn1cc(C(=O)Nc2ccc(-c3ccccc3)c(C(F)(F)F)c2)c(=O)c2cccc(CO)c21 | 
4 nM | 85% | 940 nM |  | 82% | 200 µg/mL (≈ 404 µM) | 1.6 ×10⁻⁶ cm/s | 1 | 0.022 | < 14 µL/min/mg |  | 4 ng/mL | Cn1cc(C(=O)Nc2ccc(-c3ccccc3)c(C(F)(F)F)c2)c(=O)c2ccc(CCC(=O)O)cc21 | -25%
